Experimental data as given in ChEMBL document CHEMBL3045596, “Synthesis and herbicidal activity of 12-(aryloxyacyloxyimino)-1,15-pentadecanlactone derivatives” (J Agric Food Chem, 2009).
≈ marks a conversion by molar mass, not a printed value.

These compounds were tested on Lolium arundinaceum (assay: Herbicidal activity against Festuca arundinacea assessed as plant dead at 25 to 32 degC measured after 7 days). Conditions: L., 168 h.
Format: functional, organism-based
Procedure, shortened: (§1)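 Seedlings grown at 25-32 °C for about 7 days, then thinned to thirty plants per cup at the two-leaf stage. Emulsion (1 mL per cup) applied by Potter spray tower, after which plants were kept at 25-32 °C. Three replicates per concentration.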

With `O=C1CCCCCCCCCCC(=NOC(=O)COc2ccc(Cl)cc2Cl)CCCO1` the EC50 was 50.2 µg/mL (≈ 106 µM).

What follows are compounds tested on Oryza sativa (assay: Herbicidal activity against Oryza sativa (rice) assessed as plant dead at 25 to 32 degC measured after 7 days). Conditions: 168 h.
Format: functional, organism-based
Procedure, shortened: as §1

Compound `O=C1CCCCCCCCCCC(=NOC(=O)COc2ccc(Cl)cc2Cl)CCCO1` has an EC50 of 2.5 µg/mL (≈ 5.29 µM).

Each compound was assayed on Zea mays (assay: Herbicidal activity against Zea mays (maize) assessed as plant dead at 25 to 32 degC measured after 7 days). Conditions: 168 h.
Format: functional, organism-based
Procedure, shortened: as §1

With `O=C1CCCCCCCCCCC(=NOC(=O)COc2ccc(Cl)cc2Cl)CCCO1` the EC50 was 0.3 µg/mL (≈ 0.635 µM).

Each compound was assayed on Triticum aestivum (assay: Herbicidal activity against Triticum aestivum L. (wheat) assessed as plant dead at 25 to 32 degC measured after 7 days). Conditions: 168 h.
Format: functional, organism-based
Procedure, shortened: as §1

For `O=C1CCCCCCCCCCC(=NOC(=O)COc2ccc(Cl)cc2Cl)CCCO1`, the EC50 was 38.4 µg/mL (≈ 81.3 µM).

The compounds below were run on Glycine max (assay: Herbicidal activity against Glycine max (soybean) assessed as plant dead at 25 to 32 degC measured after 7 days). Conditions: 168 h.
Format: functional, organism-based
Procedure, shortened: as §1

With `O=C1CCCCCCCCCCC(=NOC(=O)COc2ccc(Cl)cc2Cl)CCCO1` the EC50 was 14.4 µg/mL (≈ 30.5 µM).

Each compound was assayed on Vigna radiata var. radiata (assay: Herbicidal activity against Vigna radiata var. radiata assessed as plant dead at 25 to 32 degC measured after 7 days). Conditions: 168 h.
Format: functional, organism-based
Procedure, shortened: as §1

For `O=C1CCCCCCCCCCC(=NOC(=O)COc2ccc(Cl)cc2Cl)CCCO1`, the EC50 was 2.8 µg/mL (≈ 5.93 µM).

Each compound was assayed on Cucumis sativus (assay: Herbicidal activity against Cucumis sativus (cucumber) assessed as plant dead at 25 to 32 degC measured after 7 days). Conditions: 168 h.
Format: functional, organism-based
Procedure, shortened: as §1

Compound `O=C1CCCCCCCCCCC(=NOC(=O)COc2ccc(Cl)cc2Cl)CCCO1` has an EC50 of 1.5 µg/mL (≈ 3.18 µM).

The compounds below were run on Amaranthus tricolor (assay: Herbicidal activity against Amaranthus tricolor assessed as plant dead at 25 to 32 degC measured after 7 days). Conditions: 168 h.
Format: functional, organism-based
Procedure, shortened: as §1

`Cc1cc(OC(C)(C)C(=O)ON=C2CCCCCCCCCCC(=O)OCCC2)ccc1Cl` and `CC(C)(Oc1ccc(Cl)cc1)C(=O)ON=C1CCCCCCCCCCC(=O)OCCC1` are within 1.5-fold of each other in EC50: 50.1 µg/mL (≈ 104 µM) for the first, 46.5 µg/mL (≈ 99.8 µM) for the second.

Going from `Cc1ccc(OC(C)(C)C(=O)ON=C2CCCCCCCCCCC(=O)OCCC2)cc1` to `CC(C)(Oc1ccccc1)C(=O)ON=C1CCCCCCCCCCC(=O)OCCC1`, the EC50 falls from 55.4 µg/mL (≈ 124 µM) to 34.6 µg/mL (≈ 80.2 µM) (1.6-fold).

`Cc1cc(Cl)ccc1OCC(=O)ON=C1CCCCCCCCCCC(=O)OCCC1` and `Cc1cc(Cl)ccc1OCC(=O)O/N=C1/CCCCCCCCCCC(=O)OCCC1` are within 1.5-fold of each other in EC50: 19.6 µg/mL (≈ 43.4 µM) for the first, 18.2 µg/mL (≈ 40.3 µM) for the second.

First: O=C1CCCCCCCCCCC(=NOC(=O)COc2ccc(Cl)cc2Cl)CCCO1
Second: O=C1CCCCCCCCCCC(=NOC(=O)COc2ccc(Br)cc2Cl)CCCO1
The EC50 of the first is 2.2-fold lower: 7.7 µg/mL (≈ 16.3 µM) for the first, 16.9 µg/mL (≈ 32.7 µM) for the second.

`CC(Oc1ccccc1)C(=O)ON=C1CCCCCCCCCCC(=O)OCCC1` (stereo unspecified) and `CC(Oc1ccccc1Cl)C(=O)ON=C1CCCCCCCCCCC(=O)OCCC1` (stereo unspecified) are within 1.5-fold of each other in EC50: 22.4 µg/mL (≈ 53.6 µM) for the first, 18 µg/mL (≈ 39.8 µM) for the second.

Going from `Cc1ccc(OC(C)C(=O)ON=C2CCCCCCCCCCC(=O)OCCC2)cc1` (stereo unspecified) to `CC(Oc1ccc(Cl)cc1)C(=O)ON=C1CCCCCCCCCCC(=O)OCCC1` (stereo unspecified), the EC50 falls from 35.9 µg/mL (≈ 83.2 µM) to 17.8 µg/mL (≈ 39.4 µM) (2-fold).

Compared with `CC(Oc1cccc(Cl)c1)C(=O)ON=C1CCCCCCCCCCC(=O)OCCC1` (stereo unspecified), `Cc1cc(OC(C)C(=O)ON=C2CCCCCCCCCCC(=O)OCCC2)ccc1Cl` (stereo unspecified) is 2.6-fold lower in EC50: 25.1 µg/mL (≈ 55.5 µM) for the first, 9.5 µg/mL (≈ 20.4 µM) for the second.

`Cc1cccc(OC(C)C(=O)ON=C2CCCCCCCCCCC(=O)OCCC2)c1C` (stereo unspecified) and `Cc1cccc(OCC(=O)ON=C2CCCCCCCCCCC(=O)OCCC2)c1C` are within 1.5-fold of each other in EC50: 49.6 µg/mL (≈ 111 µM) for the first, 52.4 µg/mL (≈ 121 µM) for the second.

`CC(Oc1ccc(Cl)cc1Cl)C(=O)ON=C1CCCCCCCCCCC(=O)OCCC1` (stereo unspecified) and `Cc1cc(Cl)ccc1OCC(=O)O/N=C1\CCCCCCCCCCC(=O)OCCC1` are within 1.5-fold of each other in EC50: 13.5 µg/mL (≈ 27.8 µM) for the first, 18.3 µg/mL (≈ 40.5 µM) for the second.

Compared with `CC1CCC(=NOC(=O)COc2ccc(Cl)cc2)CCCCCCCCCCC(=O)O1` (stereo unspecified), `Cc1cc(OCC(=O)ON=C2CCCCCCCCCCC(=O)OC(C)CC2)ccc1Cl` (stereo unspecified) is 3.6-fold lower in EC50: 12.4 µg/mL (≈ 27.4 µM) for the first, 3.4 µg/mL (≈ 7.3 µM) for the second.

`Cc1cc(Cl)ccc1OCC(=O)ON=C1CCCCCCCCCCC(=O)OC(C)CC1` (stereo unspecified) and `CC1CCC(=NOC(=O)COc2ccc(Cl)cc2Cl)CCCCCCCCCCC(=O)O1` (stereo unspecified) are within 1.5-fold of each other in EC50: 8 µg/mL (≈ 17.2 µM) for the first, 8.2 µg/mL (≈ 16.9 µM) for the second.

`CC1CCC(=NOC(=O)COc2ccc(Br)cc2Cl)CCCCCCCCCCC(=O)O1` (stereo unspecified) and `O=C1CCCCCCCCCC/C(=N/OC(=O)COc2ccc(Br)cc2Cl)CCCO1` are within 1.5-fold of each other in EC50: 14.4 µg/mL (≈ 27.1 µM) for the first, 14.7 µg/mL (≈ 28.4 µM) for the second.

Going from `CC1CCC(=NOC(=O)C(C)Oc2ccc(Cl)cc2)CCCCCCCCCCC(=O)O1` (stereo unspecified) to `O=C1CCCCCCCCCC/C(=N/OC(=O)COc2ccc(Cl)cc2)CCCO1`, the EC50 rises from 4.8 µg/mL (≈ 10.3 µM) to 16.3 µg/mL (≈ 37.2 µM) (3.4-fold).

`O=C1CCCCCCCCCC/C(=N\OC(=O)COc2ccc(Cl)cc2)CCCO1` and `O=C1CCCCCCCCCCC(=NOC(=O)COc2ccc(Cl)cc2)CCCO1` are within 1.5-fold of each other in EC50: 15.7 µg/mL (≈ 35.8 µM) for the first, 18.2 µg/mL (≈ 41.6 µM) for the second.

First: O=C1CCCCCCCCCC/C(=N\OC(=O)COc2ccc(Br)cc2Cl)CCCO1
Second: O=C1CCCCCCCCCCC(=NOC(=O)COc2ccccc2Cl)CCCO1
The EC50 of the first is 2.1-fold lower: 14.4 µg/mL (≈ 27.9 µM) for the first, 30.6 µg/mL (≈ 69.9 µM) for the second.

Compared with `O=C1CCCCCCCCCCC(=NOC(=O)COc2ccccc2)CCCO1`, `Cc1ccccc1OCC(=O)ON=C1CCCCCCCCCCC(=O)OCCC1` is 1.6-fold higher in EC50: 73.2 µg/mL (≈ 181 µM) for the first, 117 µg/mL (≈ 281 µM) for the second.

`Cc1ccc(OCC(=O)ON=C2CCCCCCCCCCC(=O)OCCC2)cc1` and `COc1ccc(OCC(=O)ON=C2CCCCCCCCCCC(=O)OCCC2)cc1` are within 1.5-fold of each other in EC50: 55.4 µg/mL (≈ 133 µM) for the first, 48.8 µg/mL (≈ 113 µM) for the second.

First: O=C1CCCCCCCCCCC(=NOC(=O)COc2cccc(Cl)c2)CCCO1
Second: O=C1CCCCCCCCCCC(=NOC(=O)COc2cccc([N+](=O)[O-])c2)CCCO1
The EC50 of the first is 3.4-fold lower: 23.8 µg/mL (≈ 54.3 µM) for the first, 80.9 µg/mL (≈ 180 µM) for the second.

First: Cc1ccc(OCC(=O)ON=C2CCCCCCCCCCC(=O)OCCC2)cc1C
Second: COC(=O)c1ccccc1S(=O)(=O)NC(=O)N(C)c1nc(C)nc(OC)n1 [TRIBENURON METHYL]
The EC50 of the first is 2.5-fold higher: 55.4 µg/mL (≈ 128 µM) for the first, 22.4 µg/mL (≈ 56.7 µM) for the second.

With `O=C(O)COc1ccc(Cl)cc1Cl` [2,4-DICHLOROPHENOXYACETIC ACID] the EC50 was 117 µg/mL (≈ 531 µM).
